Data as given in ChEMBL document CHEMBL2016529, “Synthesis and biological evaluation of novel potent angiotensin II receptor antagonists with anti-hypertension effect” (Bioorg Med Chem, 2012).
pIC50, pKi: −log10 of the molar value. Active and inactive are the calls of the source. The calls are words filed in the database; no cut-off is given here.

How the values were obtained:
[1] = tested on: Rattus norvegicus; experiment: Antihypertensive activity in rat spontaneous hypertensive model assessed as reduction in systolic blood pressure at 30 mg/kg, po up to 10 hrs; assay type: functional, organism-based; design: dose 30 mg/kg; settings: Artery
In short: (§1)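 Male spontaneously hypertensive rats, randomized into groups of ten. Compound suspended in 0.5% sodium carboxymethyl cellulose and given orally once at 15 or 30 mg/kg. Negative controls received the same volume of vehicle, and valsartan and irbesartan at equal doses served as positive controls. Blood pressure (SBP, DBP) and heart rate were monitored over 0–10 h after dosing with a biological signal analysis system.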

[2] = tested on: Rattus norvegicus; experiment: Antihypertensive activity in rat spontaneous hypertensive model assessed as reduction in diastolic blood pressure at 15 mg/kg, po up to 10 hrs; assay type: functional, organism-based; design: dose 15 mg/kg; settings: Artery; in short: as §1
[3] = tested on: Rattus norvegicus; experiment: Antihypertensive activity in rat spontaneous hypertensive model assessed as reduction in systolic blood pressure at 15 mg/kg, po up to 10 hrs; assay type: functional, organism-based; design: dose 15 mg/kg; settings: Artery; in short: as §1
[4] = tested on: Rattus norvegicus; experiment: Toxicity in rat spontaneous hypertensive model assessed as effect on heart rate at 15 mg/kg, po; assay type: organism-based; design: dose 15 mg/kg, route oral; settings: in vivo; in short: as §1
[5] = species on record: Rattus norvegicus; experiment: (§2) Displacement of [I125]angiotensin2 from AT1 receptor in Sprague-Dawley rat VSMC after 2.5 hrs by gamma spectrophotometry
In short: (§3)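 Smooth muscle cells from rat aorta were isolated by collagenase digestion (1 h, 37 °C) and grown in DMEM with 15% FBS. Quiescent, confluent monolayers were incubated in PBS with 0.1 nM 125I-Ang II and compound at final 1×10^-12 to 1×10^-6 M for 2.5 h at 4 °C. Nonspecific binding was defined with 1×10^-6 M competitor. Cells were washed three times, lysed in 0.1 M NaOH, and bound radioactivity was gamma counted.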

[6] = as §2; in short: as §3
[7] = tested on: Rattus norvegicus; experiment: Toxicity in rat spontaneous hypertensive model assessed as effect on heart rate at 30 mg/kg, po; assay type: organism-based; design: dose 30 mg/kg, route oral; settings: in vivo; in short: as §1
[8] = tested on: Rattus norvegicus; experiment: Antihypertensive activity in rat spontaneous hypertensive model assessed as reduction in diastolic blood pressure at 30 mg/kg, po up to 10 hrs; assay type: functional, organism-based; design: dose 30 mg/kg; settings: Artery; in short: as §1
[9] = Acute toxicity in intragastrically dosed ICR rat; assay type: organism-based; settings: in vivo, po
In short: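 ICR rats (6–8 weeks, individually weighed) dosed intragastrically at 1000.0–5000.0 mg/kg (six dose levels); daily survival over 14 days. LD50 with 95% confidence limits obtained by logistic regression (GLM) curve fitting of 14-day mortality data.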

[10] = tested on: Rattus norvegicus; experiment: Antihypertensive activity in rat spontaneous hypertensive model assessed as time of maximum effect on diastolic blood pressure at 30 mg/kg, po; assay type: functional, Artery; in short: as §1
[11] = tested on: Rattus norvegicus; experiment: Antihypertensive activity in rat spontaneous hypertensive model assessed as time of maximum effect on systolic blood pressure at 30 mg/kg, po; assay type: functional, Artery; in short: as §1
[12] = Acute toxicity in ICR rat assessed as mortality at 5000 mg/kg, administered intragastrically after 14 days relative to control; assay type: organism-based; design: dose 5000 mg/kg, route intragastric; settings: in vivo, po, read-out: Activity
In short: (§4)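 Normal ICR rats, 6–8 weeks, weighed individually; single intragastric doses of 5000.0, 3823.6, 2924.0, 2236.1, 1710.0 or 1000.0 mg/kg. Survival checked daily for two weeks. Animals observed continuously for physical signs of toxicity (skin changes, mobility, aggressiveness, respiratory movements). Survivors dissected at the end and organs examined for pathological changes.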

[13] = tested on: Rattus norvegicus; experiment: Acute toxicity in ICR rat assessed as weight loss at 2236.1 mg/kg, administered intragastrically after 2 weeks; assay type: organism-based; design: dose 2236.1 mg/kg, route intragastric; settings: in vivo, po, 336 h; in short: as §4
[14] = tested on: Rattus norvegicus; experiment: Acute toxicity in ICR rat assessed as hypokinetic beginning at 2924 mg/kg, administered intragastrically after 5 hrs; assay type: organism-based; design: dose 2924 mg/kg, route intragastric; settings: in vivo, po; in short: as §4
[15] = tested on: Rattus norvegicus; experiment: Acute toxicity in ICR rat assessed as hypokinetic beginning at 1000 mg/kg, administered intragastrically after 5 hrs; assay type: organism-based; design: dose 1000 mg/kg, route intragastric; settings: in vivo, po; in short: as §4
[16] = Acute toxicity in ICR rat assessed as mortality at 1000 mg/kg, administered intragastrically after 14 days relative to control; assay type: organism-based; design: dose 1000 mg/kg, route intragastric; settings: in vivo, po, read-out: Activity; in short: as §4
[17] = tested on: Rattus norvegicus; experiment: Acute toxicity in ICR rat assessed as weight loss at 5000 mg/kg, administered intragastrically after 2 weeks; assay type: organism-based; design: dose 5000 mg/kg, route intragastric; settings: in vivo, po, 336 h; in short: as §4
[18] = tested on: Rattus norvegicus; experiment: Acute toxicity in ICR rat assessed as weight loss at 2924 mg/kg, administered intragastrically after 2 weeks; assay type: organism-based; design: dose 2924 mg/kg, route intragastric; settings: in vivo, po, 336 h; in short: as §4
[19] = tested on: Rattus norvegicus; experiment: Acute toxicity in ICR rat assessed as weight loss at 1000 mg/kg, administered intragastrically after 2 weeks; assay type: organism-based; design: dose 1000 mg/kg, route intragastric; settings: in vivo, po, 336 h; in short: as §4
[20] = tested on: Rattus norvegicus; experiment: Acute toxicity in ICR rat assessed as hypokinetic beginning at 1710 mg/kg, administered intragastrically after 5 hrs; assay type: organism-based; design: dose 1710 mg/kg, route intragastric; settings: in vivo, po; in short: as §4
[21] = tested on: Rattus norvegicus; experiment: Acute toxicity in ICR rat assessed as hypokinetic beginning at 3823.6 mg/kg, administered intragastrically after 5 hrs; assay type: organism-based; design: dose 3823.6 mg/kg, route intragastric; settings: in vivo, po; in short: as §4
[22] = tested on: Rattus norvegicus; experiment: Acute toxicity in ICR rat assessed as weight loss at 3823.6 mg/kg, administered intragastrically after 2 weeks; assay type: organism-based; design: dose 3823.6 mg/kg, route intragastric; settings: in vivo, po, 336 h; in short: as §4
[23] = tested on: Rattus norvegicus; experiment: Acute toxicity in ICR rat assessed as hypokinetic beginning at 5000 mg/kg, administered intragastrically after 5 hrs; assay type: organism-based; design: dose 5000 mg/kg, route intragastric; settings: in vivo, po; in short: as §4
[24] = tested on: Rattus norvegicus; experiment: Acute toxicity in ICR rat assessed as weight loss at 1710 mg/kg, administered intragastrically after 2 weeks; assay type: organism-based; design: dose 1710 mg/kg, route intragastric; settings: in vivo, po, 336 h; in short: as §4
[25] = Acute toxicity in ICR rat assessed as mortality at 1710 mg/kg, administered intragastrically after 14 days relative to control; assay type: organism-based; design: dose 1710 mg/kg, route intragastric; settings: in vivo, po, read-out: Activity; in short: as §4
[26] = Acute toxicity in ICR rat assessed as mortality at 3823.6 mg/kg, administered intragastrically after 14 days relative to control; assay type: organism-based; design: dose 3823.6 mg/kg, route intragastric; settings: in vivo, po, read-out: Activity; in short: as §4
[27] = tested on: Rattus norvegicus; experiment: Acute toxicity in ICR rat assessed as hypokinetic beginning at 2236.1 mg/kg, administered intragastrically after 5 hrs; assay type: organism-based; design: dose 2236.1 mg/kg, route intragastric; settings: in vivo, po; in short: as §4
[28] = Acute toxicity in ICR rat assessed as mortality at 2924 mg/kg, administered intragastrically after 14 days relative to control; assay type: organism-based; design: dose 2924 mg/kg, route intragastric; settings: in vivo, po, read-out: Activity; in short: as §4
[29] = Acute toxicity in ICR rat assessed as mortality at 2236.1 mg/kg, administered intragastrically after 14 days relative to control; assay type: organism-based; design: dose 2236.1 mg/kg, route intragastric; settings: in vivo, po, read-out: Activity; in short: as §4

CCCCC(=O)N(Cc1ccc(-c2ccccc2-c2nc(=O)o[nH]2)cc1)[C@@H](CC(C)C)C(=O)O
Activity [1]: inactive | Activity [2]: inactive | Activity [3]: inactive | Activity [4]: Non-toxic | inhibition [5]: Dose-dependent effect | pIC50 [6]: 7.99 | pKi [6]: 8.16 | Activity [7]: Non-toxic | Activity [8]: inactive

CCCCC(=O)N(Cc1ccc(-c2ccccc2-c2nnn[nH]2)cc1)[C@H](C(=O)O)C(C)C [VALSARTAN]
Activity [2]: Active | LD50 [9]: 308 mg/kg | Activity [3]: Active | Activity [4]: Non-toxic | inhibition [5]: Dose-dependent effect | pIC50 [6]: 8.58 | pKi [6]: 8.65 | Activity [7]: Non-toxic

CCCCC1=NC2(CCCC2)C(=O)N1Cc1ccc(-c2ccccc2-c2nnn[nH]2)cc1 [IRBESARTAN]
Activity [1]: Active | Time [10]: 3 h | Activity [2]: Active | Activity [3]: Active | Activity [4]: Non-toxic | inhibition [5]: Dose-dependent effect | pIC50 [6]: 9.24 | pKi [6]: 9.39 | Activity [7]: Non-toxic | Time [11]: 3 h | Activity [8]: Active

CCCC(=O)N(Cc1ccc(-c2cc(F)ccc2-c2noc(=O)[nH]2)cc1)[C@H](C(=O)O)C(C)C
Activity [1]: Active | Time [10]: 3 h | Activity [4]: Non-toxic | inhibition [5]: Dose-dependent effect | pIC50 [6]: 7.68 | pKi [6]: 7.85 | Activity [7]: Non-toxic | Time [11]: 3 h | Activity [8]: Active

CCCCC(=O)N(Cc1ccc(-c2ccccc2-c2nc(=O)o[nH]2)cc1)[C@H](C(=O)O)C(C)C
Activity [1]: Active | Time [10]: 3 h | Activity [2]: Active | Activity [3]: Active | Activity [4]: Non-toxic | inhibition [5]: Dose-dependent effect | pIC50 [6]: 8.01 | pKi [6]: 8.18 | Activity [7]: Non-toxic | Time [11]: 3 h | Activity [8]: Active

CCCCc1nc(Cl)c(CO)n1Cc1ccc(-c2ccccc2-c2nn[nH]n2)cc1 [LOSARTAN]
LD50 [9]: 2250 mg/kg

CCCCC(=O)N(Cc1ccc(-c2ccccc2-c2nc(=O)o[nH]2)cc1)[C@@H](Cc1ccccc1)C(=O)O
Activity [1]: inactive | Activity [2]: inactive | Activity [3]: inactive | Activity [4]: Non-toxic | inhibition [5]: Dose-dependent effect | pIC50 [6]: 7.74 | pKi [6]: 7.92 | Activity [7]: Non-toxic | Activity [8]: inactive

CCCC(=O)N(Cc1ccc(-c2ccccc2-c2nc(=O)o[nH]2)cc1)[C@H](C(=O)O)C(C)C
Activity [1]: Active | mortality at 336 h [12]: 100% | Activity [13]: Non-toxic | Activity [14]: Toxic | Activity [15]: Non-toxic | mortality at 336 h [16]: 0% | Activity [17]: Non-toxic | Activity [18]: Non-toxic | Time [10]: 3 h | Activity [2]: Active | LD50 [9]: 2320 mg/kg | Activity [19]: Non-toxic | Activity [3]: Active | Activity [4]: Non-toxic | Activity [20]: Toxic | Activity [21]: Toxic | Activity [22]: Non-toxic | Activity [23]: Toxic | Activity [24]: Non-toxic | inhibition [5]: Dose-dependent effect | pIC50 [6]: 9.31 | pKi [6]: 9.48 | mortality at 336 h [25]: 30% | Activity [7]: Non-toxic | mortality at 336 h [26]: 80% | Activity [27]: Toxic | mortality at 336 h [28]: 60% | mortality at 336 h [29]: 50% | Time [11]: 3 h | Activity [8]: Active

CCCC(=O)N(Cc1ccc(-c2ccccc2-c2nc(=O)o[nH]2)cc1)[C@@H](Cc1ccccc1)C(=O)O
Activity [1]: inactive | Activity [2]: inactive | Activity [3]: inactive | Activity [4]: Non-toxic | inhibition [5]: Dose-dependent effect | pIC50 [6]: 7.58 | pKi [6]: 7.75 | Activity [7]: Non-toxic | Activity [8]: inactive

CCCC(=O)N(Cc1ccc(-c2ccccc2-c2nc(=O)o[nH]2)cc1)[C@@H](CC(C)C)C(=O)O
Activity [1]: Active | Time [10]: 3 h | Activity [2]: Active | Activity [3]: Active | Activity [4]: Non-toxic | inhibition [5]: Dose-dependent effect | pIC50 [6]: 7.44 | pKi [6]: 7.61 | Activity [7]: Non-toxic | Time [11]: 3 h | Activity [8]: Active

CCC(=O)N(Cc1ccc(-c2ccccc2-c2nc(=O)o[nH]2)cc1)[C@H](C(=O)O)C(C)C
Activity [1]: Active | Time [10]: 3 h | Activity [2]: Active | Activity [3]: Active | Activity [4]: Non-toxic | inhibition [5]: Dose-dependent effect | pIC50 [6]: 8.80 | pKi [6]: 8.99 | Activity [7]: Non-toxic | Time [11]: 3 h | Activity [8]: Active
